Structures are written as SMILES. Active and inactive are the calls of the source.

From ChEMBL document CHEMBL3351787, “Electrophilic warhead-based design of compounds preventing NLRP3 inflammasome-dependent pyroptosis” (J Med Chem, 2014) come the findings set out here.

The nature of data set [1]: Antipyroptotic activity in PMA-differentiated and LPS-primed human THP1 cells assessed as decrease in ATP-induced pyroptosis measured as LDH activity at 10 uM after 1 hrs by colorimetric assay. It counts as functional. The settings on record: THP-1, 1 h.
A short description of data set [2]: Cytotoxicity against human HK2 cells assessed as cell viability after 72 hrs by MTT assay. In kind it is cell-based, HK-2. The note with it: read-out: TC50. In short, it runs like this: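 MTT viability assay in human renal epithelial HK-2 cells. TC50 defined as molar concentration lowering HK-2 viability by 50%.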
A general note: Formazan colour is commonly taken as a measure of viable cells.

Data set [3] in a line: Antipyroptotic activity in PMA-differentiated and LPS-primed human THP1 cells assessed as decrease in ATP-induced pyroptosis measured as LDH activity after 1 hrs pretreated with 5 mM ATP for 1 hr by colorimetric assay. In kind it is functional, cell-based. The settings on record: thp-1. The gist of the method: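 PMA-differentiated, LPS-primed THP-1 cells pre-treated 1 h with compound (0.001-10 μM), then ATP 5 mM for 1 h. LDH in collected supernatant read colorimetrically; output as decrease of cell death vs vehicle. EC50 taken as concentration giving 50% of maximal possible effect. Mean±SEM of at least four experiments in triplicate.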

Data set [4] can be described thus: (§1) Antipyroptotic activity in PMA-differentiated and LPS-primed human THP1 cells assessed as decrease in nigericin-induced pyroptosis measured as LDH activity after 1 hrs pretreated with 10 uM nigericin for 1.5 hrs by colorimetric assay. It counts as functional, cell-based. The note with it: thp-1. The gist of the method:
(§2)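 Differentiated (PMA) and LPS-primed THP-1 cells received compound at 0.001-10 μM 1 h ahead of nigericin (10 μM, 1.5 h). Supernatant LDH activity measured by colorimetric assay, expressed as decrease of cell death vs vehicle alone; pEC50 derived from concentration-response curves. Mean±SEM, ≥4 experiments in triplicate.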

Data set [5] concerns THP-1. The data set is described as §1. In kind it is functional, cell-based. The gist of the method:
as §2

The target of data set [6] is NACHT, LRR and PYD domains-containing protein 3 (Homo sapiens) (UniProt Q96P20). In words: Inhibition of recombinant NLRP3-ATPase (unknown origin) assessed as hydrolysis of ATP at 10 uM. In short, it runs like this:
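Recombinant NLRP3 (0.01 μg) pre-incubated 15 min with compound (10 μM); ATP 250 μM then added and incubated 1 h at 37 °C. ATP hydrolysis quantified as Pi content by colorimetric phosphate detection. Expressed as % inhibition vs vehicle; mean±SEM of ≥3 experiments in duplicate.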

Data set [7] in a line: Activation of Keap1-Nrf2 pathway in human THP1 cells assessed as NFE2L2 marker gene expression level at 10 uM after 2 hrs by RT-PCR analysis. It counts as functional, cell-based. The settings on record: THP-1.
Data set [8] is described as follows: Activation of KIea[1/Nrf2 pathway in human THP1 cells assessed as HMOX1 marker gene expression level at 10 uM after 2 hrs by RT-PCR analysis. It counts as functional, cell-based. The settings on record: THP-1.
Data set [9] concerns the target T1, Caspase-1 (Homo sapiens) (UniProt P29466).
T1 sequence (whole entry): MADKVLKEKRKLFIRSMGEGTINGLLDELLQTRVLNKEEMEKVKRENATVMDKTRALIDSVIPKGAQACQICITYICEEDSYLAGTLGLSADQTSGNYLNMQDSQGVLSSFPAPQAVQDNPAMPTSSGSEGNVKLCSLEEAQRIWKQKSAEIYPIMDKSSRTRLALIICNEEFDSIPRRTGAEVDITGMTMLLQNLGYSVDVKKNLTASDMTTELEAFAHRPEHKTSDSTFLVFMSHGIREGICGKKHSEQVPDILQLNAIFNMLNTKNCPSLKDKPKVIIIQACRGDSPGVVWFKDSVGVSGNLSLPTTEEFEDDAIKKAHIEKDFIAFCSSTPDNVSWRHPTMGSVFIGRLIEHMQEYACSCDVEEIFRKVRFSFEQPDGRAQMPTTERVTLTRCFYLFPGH
Put plainly: Inhibition of caspase 1 (unknown origin) using N-acetyl-Tyr-Val-Ala-Asp-para-nitroanilide substrate assessed as rate of para-nitroanilide release after 15 to 60 mins preincubation by spectrophotometric assay. The gist of the method:
(§3)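 Caspase-1 from THP-1 cell cultures (50 U) pre-incubated 15-60 min with compound at 0.01-10 μM, then activity followed continuously by pNA release from Ac-YVAD-pNA (200 μM; 1 h) at 405 nm. kobs at each concentration used to obtain kinact (irreversible first-order rate) and Ki = k-1/k1.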

The target of data set [10] is T1, Caspase-1 (Homo sapiens). Put plainly: Inhibition of caspase 1 (unknown origin) using N-acetyl-Tyr-Val-Ala-Asp-para-nitroanilide substrate assessed as rate of para-nitroanilide release at 0.01 to 10 uM by spectrophotometric assay. The settings on record: TDE = time-dependent effect. The gist of the method:
as §3

The target in data set [11] is T1, Caspase-1 (Homo sapiens). In words: (§4) Inhibition of caspase 1 (unknown origin) using N-acetyl-Tyr-Val-Ala-Asp-para-nitroanilide substrate assessed as rate of para-nitroanilide release by spectrophotometric assay. The gist of the method:
as §3

Data set [12] addresses T2, Caspase-1 (Homo sapiens, UniProt P29466).
T2 sequence (P29466 whole entry): T1 sequence (whole entry)
The description is as §4. In short, it runs like this: as §3

Data set [13] is described as follows: cysteamine reactivity assessed as second-order reaction rate constant in PBS at pH 7.4 and […] by DTNB spectrophotometric assay.

Sequence of NACHT, LRR and PYD domains-containing protein 3 (Homo sapiens) (Q96P20 whole entry, the tested form may be a part): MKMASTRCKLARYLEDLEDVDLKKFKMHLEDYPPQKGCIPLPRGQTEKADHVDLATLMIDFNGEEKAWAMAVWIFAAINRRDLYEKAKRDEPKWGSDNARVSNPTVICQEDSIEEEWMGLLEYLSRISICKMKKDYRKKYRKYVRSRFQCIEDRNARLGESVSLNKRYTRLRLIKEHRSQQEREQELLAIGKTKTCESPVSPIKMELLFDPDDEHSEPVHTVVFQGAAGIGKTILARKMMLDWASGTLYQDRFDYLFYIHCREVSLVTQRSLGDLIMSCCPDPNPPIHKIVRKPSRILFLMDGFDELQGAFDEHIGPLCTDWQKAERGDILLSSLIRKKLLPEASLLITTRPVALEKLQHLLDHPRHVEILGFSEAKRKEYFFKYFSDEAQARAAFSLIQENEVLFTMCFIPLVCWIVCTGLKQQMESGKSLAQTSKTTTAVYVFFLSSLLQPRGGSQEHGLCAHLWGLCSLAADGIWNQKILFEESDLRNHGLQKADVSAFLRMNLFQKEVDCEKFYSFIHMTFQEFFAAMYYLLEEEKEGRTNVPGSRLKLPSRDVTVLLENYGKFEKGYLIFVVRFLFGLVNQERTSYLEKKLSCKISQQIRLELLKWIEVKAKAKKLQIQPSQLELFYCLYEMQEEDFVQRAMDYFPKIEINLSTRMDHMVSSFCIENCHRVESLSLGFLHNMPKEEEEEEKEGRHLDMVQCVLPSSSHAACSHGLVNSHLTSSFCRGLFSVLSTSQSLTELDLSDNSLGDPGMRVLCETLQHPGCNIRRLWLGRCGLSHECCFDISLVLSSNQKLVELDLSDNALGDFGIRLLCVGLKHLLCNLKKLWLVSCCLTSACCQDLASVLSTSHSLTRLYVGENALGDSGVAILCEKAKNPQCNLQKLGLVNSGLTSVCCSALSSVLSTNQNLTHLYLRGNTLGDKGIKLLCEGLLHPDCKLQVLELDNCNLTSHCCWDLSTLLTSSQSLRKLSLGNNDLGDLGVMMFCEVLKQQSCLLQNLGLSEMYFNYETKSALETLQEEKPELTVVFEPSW

What is called inhibition is the share of the control response that was lost under treatment. The pEC50 is the EC50 on a negative log10 scale, so that one unit is a factor of ten. For orientation: Ki means a dissociation constant, usually derived from enzyme kinetics or from competition with a known ligand. As for `C=C(C(=O)OCC)C(O)c1ccccc1Cl` (stereo not drawn), in data set [1], the inhibition at 10 µM was determined as 75.1%. Also, the CC50 at 72 h in data set [2] amounted to 67 µM. The pEC50 is listed as 6.9 in data set [3] and 6.8 in [4]. Moreover, the inhibition result in data set [5] was “Dose-dependent effect”; in [6] it was 51.8%; in data set [9], “Dose-dependent effect”; in data set [10] it was “tde”. For the same molecule, the outcome in data set [7] and in data set [8] was Active. In [11], the Kinact is 3.2 s⁻¹. The Ki in [12] came out at 9.6 µM. Further, in data set [13], the k2 was 0.866 M⁻¹ s⁻¹.
